Activity calls are given as the source filed them. No cut-off for these calls is given here.
What was measured:
MCF7 [1] = assay: Induction of apoptosis in human MCF7 cells assessed as phosphatidylserine exposure after 24 hrs using annexin V/PI staining by flow cytometry; format: functional, cell-based
How it was run: (§1)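 MCF-7 cells were exposed to vehicle or the indicated compound concentrations for 24 h. Phosphatidylserine exposure was then measured by flow cytometry after staining with FITC-labelled Annexin V and propidium iodide. Apoptotic cell fractions were read from dot plots relative to vehicle.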

MCF7 [2] = assay: Induction of apoptosis in human MCF7 cells assessed as caspase-9 cleavage at 5 uM after 6 hrs by immunoblotting method; format: functional, cell-based
MCF7 [3] = assay: Antiproliferative activity against human MCF7 cells after 48 hrs by MTT assay; format: functional, cell-based; conditions: MCF7, 48 h
How it was run: (§2)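 MCF-7 (ER+ve) and MDA-MB-231 (ER-ve) breast cancer cells were exposed to compound or vehicle. Viability was read by MTT and expressed as % cell death versus vehicle, with 4-hydroxytamoxifen as positive control. IC50 came from three independent experiments, each in triplicate.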

MDA-MB-231 [4] = assay: Cell cycle arrest in human MDA-MB-231 cells assessed as accumulation at G2 phase at 3 uM after 24 hrs using propidium iodide staining by flow cytometry (reference value: 18.75 %); format: functional
MCF7 [5] = assay: Cytotoxicity against human MCF7 cells assessed as reduction in membrane integrity at IC50 by LDH release assay; format: functional, cell-based
How it was run: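 Membrane integrity was assessed in MCF-7 cells exposed to a range of compound concentrations, by measuring LDH released into the culture medium.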

MCF7 [6] = assay: Cell cycle arrest in human MCF7 cells assessed as increase in p27 mRNA level at 1 to 5 uM after 12 hrs by QRT-PCR method; format: functional, cell-based
Vero = assay: Cytotoxicity against african green monkey Vero cells after 24 hrs by MTT assay; format: cell-based; conditions: chlorocebus sabaeus
How it was run: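 Vero, HEK-293 and primary rat calvarial osteoblasts were given vehicle or a range of concentrations for 24 h. Cell death was expressed as % relative to vehicle.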

MCF7 [7] = assay: Cell cycle arrest in human MCF7 cells assessed as increase in p21 mRNA level at 1 to 5 uM after 12 hrs by QRT-PCR method; format: functional, cell-based
MDA-MB-231 [8] = assay: Cell cycle arrest in human MDA-MB-231 cells assessed as accumulation at G2 phase at 1 uM after 24 hrs using propidium iodide staining by flow cytometry (reference value: 18.75 %); format: functional
MDA-MB-231 [9] = assay: Cell cycle arrest in human MDA-MB-231 cells assessed as accumulation at G1 phase at 5 uM after 24 hrs using propidium iodide staining by flow cytometry (reference value: 52.67 %); format: functional
MCF7 [10] = assay: Induction of apoptosis in human MCF7 cells assessed as reduction in mitochondrial membrane potential at 1 to 5 uM after 12 hrs by Jc-1 staining-based flow cytometry; format: functional, cell-based
MCF7 [11] = assay: Antiproliferative activity against human MCF7 cells after 24 hrs by MTT assay; format: functional, cell-based; conditions: MCF7, 24 h; how it was run: as §2
MDA-MB-231 [12] = assay: Cell cycle arrest in human MDA-MB-231 cells assessed as accumulation at S phase at 5 uM after 24 hrs using propidium iodide staining by flow cytometry (reference value: 28.59 %); format: functional
MCF7 [13] = assay: Cell cycle arrest in human MCF7 cells assessed as accumulation at S phase at 3 uM after 24 hrs using propidium iodide staining by flow cytometry (reference value: 24.81 %); format: functional
MCF7 [14] = assay: Cell cycle arrest in human MCF7 cells assessed as accumulation at G2 phase at 5 uM after 24 hrs using propidium iodide staining by flow cytometry (reference value: 7.46 %); format: functional
MCF7 [15] = assay: Induction of apoptosis in human MCF7 cells assessed as reduction in cell viability at 5 uM after 24 hrs by MTT assay in presence of LEHD-FMK; format: functional, cell-based
MCF7 [16] = assay: Induction of apoptosis in human MCF7 cells assessed as late apoptotic cells at 5 uM after 24 hrs using annexin V/PI staining by flow cytometry (reference value: 6.46 %); format: functional; how it was run: as §1
MCF7 [17] = assay: Antiproliferative activity against human MCF7 cells after 72 hrs by MTT assay; format: functional, cell-based; conditions: MCF7, 72 h; how it was run: as §2
MCF7 [18] = assay: Induction of apoptosis in human MCF7 cells assessed as reduction in cell viability at 5 uM after 24 hrs by MTT assay in presence of zVAD-FMK; format: functional, cell-based
MCF7 [19] = assay: Cell cycle arrest in human MCF7 cells assessed as apoptosis at 3 uM after 24 hrs using propidium iodide staining by flow cytometry (reference value: 0.06 %); format: functional
MCF7 [20] = assay: Cell cycle arrest in human MCF7 cells assessed as decrease in cyclin D1 mRNA level at 1 to 5 uM after 12 hrs by QRT-PCR method; format: functional, cell-based
MCF7 [21] = assay: Induction of apoptosis in human MCF7 cells assessed as increase in Bax/Bcl2 ratio at 5 uM after 6 to 24 hrs by immunoblotting method; format: functional, cell-based
MCF7 [22] = assay: Cell cycle arrest in human MCF7 cells assessed as increase in p21 protein level at 5 uM after 12 to 24 hrs by immunoblotting method; format: functional, cell-based
MCF7 [23] = assay: Induction of apoptosis in human MCF7 cells assessed as early apoptotic cells at 5 uM after 24 hrs using annexin V/PI staining by flow cytometry (reference value: 3.19 %); format: functional
MCF7 [24] = assay: Induction of apoptosis in human MCF7 cells assessed as early apoptotic cells at 1 uM after 24 hrs using annexin V/PI staining by flow cytometry (reference value: 3.19 %); format: functional
MCF7 [25] = assay: Cell cycle arrest in human MCF7 cells assessed as decrease in E2F mRNA level at 1 to 5 uM after 12 hrs by QRT-PCR method; format: functional, cell-based
Mus musculus = assay: Toxicity in human MCF7 cells xenografted athymic nude mouse assessed as change in body weight at 16 mg/kg/day, po for 21 days measured up to 21 days relative to vehicle-treated control; format: organism-based; set-up: route oral; conditions: in vivo, 504 h
MDA-MB-231 [26] = assay: Antiproliferative activity against human MDA-MB-231 cells after 48 hrs by MTT assay; format: functional, cell-based; conditions: MDA-MB-231, 48 h; how it was run: as §2
MCF7 [27] = assay: Cell cycle arrest in human MCF7 cells assessed as apoptosis at 1 uM after 24 hrs using propidium iodide staining by flow cytometry (reference value: 0.06 %); format: functional
[28] = Safety index, ratio of IC50 for HEK293 cells to IC50 for human MCF7 cells; format: toxicity, cell-based; conditions: HEK293 cells versus MCF7 cells, read-out: Ratio IC50
How it was run: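 Cell death was assessed by MTT assay after 72 h exposure. The ratio was calculated as the HEK-293 IC50 divided by the MCF-7 EC50.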

MCF7 [29] = assay: Induction of apoptosis in human MCF7 cells assessed as early apoptotic cells at 3 uM after 24 hrs using annexin V/PI staining by flow cytometry (reference value: 3.19 %); format: functional
MCF7 [30] = assay: Cell cycle arrest in human MCF7 cells assessed as increase in p27 protein level at 5 uM after 12 to 24 hrs by immunoblotting method; format: functional, cell-based
MDA-MB-231 [31] = assay: Cell cycle arrest in human MDA-MB-231 cells assessed as accumulation at G2 phase at 5 uM after 24 hrs using propidium iodide staining by flow cytometry (reference value: 18.75 %); format: functional
MCF7 [32] = assay: Induction of apoptosis in human MCF7 cells assessed as reduction in cell viability at 5 uM after 24 hrs by MTT assay in presence of zIEDT-FMK; format: functional, cell-based
MCF7 [33] = assay: Cell cycle arrest in human MCF7 cells assessed as accumulation at G1 phase at 3 uM after 24 hrs using propidium iodide staining by flow cytometry (reference value: 67.73 %); format: functional

SMILES: Cc1ccc(S(=O)(=O)N2Cc3ccccc3OC[C@@H]2Cc2ccc(OCCN3CCCCCC3)cc2)cc1.Cl
- Activity (MCF7 [1]): Dose-dependent effect
- Activity (MCF7 [2]): Active
- IC50 (MCF7 [3]): 3.55 µM
- Activity (MDA-MB-231 [4]): 8.08%
- Activity (MCF7 [5]): inactive
- Activity (MCF7 [6]): Active
- Activity (Vero): Non-toxic
- Activity (MCF7 [7]): Active
- Activity (MDA-MB-231 [8]): 7.46%
- Activity (MDA-MB-231 [9]): 75.82%
- Activity (MCF7 [10]): Active
- IC50 (MCF7 [11]): 6.78 µM
- Activity (MDA-MB-231 [12]): 17.71%
- Activity (MCF7 [13]): 6.18%
- Activity (MCF7 [14]): 6.44%
- Activity (MCF7 [15]): inactive
- Activity (MCF7 [16]): 35.77%
- IC50 (MCF7 [17]): 1.83 µM
- Activity (MCF7 [18]): Active
- Activity (MCF7 [19]): 0.52%
- Activity (MCF7 [20]): Active
- Activity (MCF7 [21]): Active
- Activity (MCF7 [22]): Active
- Activity (MCF7 [23]): 42.51%
- Activity (MCF7 [24]): 15.13%
- Activity (MCF7 [25]): Active
- Activity (Mus musculus): Non-toxic
- IC50 (MDA-MB-231 [26]): 5.45 µM
- Activity (MCF7 [27]): 2.59%
- selectivity ratio [28]: 16.4
- Activity (MCF7 [29]): 20.74%
- Activity (MCF7 [30]): Active
- Activity (MDA-MB-231 [31]): 6.48%
- Activity (MCF7 [32]): Active
- Activity (MCF7 [33]): 86.96%
